The values below come from ChEMBL document CHEMBL1933006, “Mechanistic analysis of muraymycin analogues: a guide to the design of MraY inhibitors” (J Med Chem, 2011).

The structures appear in SMILES notation. In brackets after ≈: the same amount, converted by molar mass.

Assay type in all cases: functional
Assay [1] deals with Enterococcus faecalis. The experiment in a line: Antibacterial activity against vancomycin-resistant Enterococcus faecalis SR7914 after 20 hrs by broth microdilution method. To be noted: SR7914, 20 h. An outline of the steps:
(§1)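 NCCLS broth microdilution in cation-adjusted Mueller–Hinton broth. Serial 2-fold compound dilutions were inoculated with 5 × 10⁴ CFU per 0.1 mL and incubated at 35 °C for 20 h before scoring the MIC.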
In general terms: In broth dilution the organism is exposed to a series of concentrations in liquid medium.

Assay [2] deals with Enterococcus faecium. Briefly: Antibacterial activity against vancomycin-resistant Enterococcus faecium SR7917 after 20 hrs by broth microdilution method. The conditions noted are these: SR7917, 20 h. Summed up: as §1
The test system of assay [3] is Staphylococcus aureus. The experiment in a line: Antibacterial activity against methicillin-resistant Staphylococcus aureus isolate SR3637 after 20 hrs by broth microdilution method. To be noted: isolate SR3637, 20 h. Summed up:
as §1

For assay [4], the system named is Staphylococcus aureus. The experiment in a line: Antibacterial activity against methicillin-sensitive […] Staphylococcus aureus ATCC 29213 after 20 hrs by broth microdilution method. To be noted: ATCC 29213, 20 h. Summed up:
as §1

For assay [5], the system named is Enterococcus faecalis. Briefly: Antibacterial activity against Enterococcus faecalis ATCC 29212 after 20 hrs by broth microdilution method. The conditions noted are these: ATCC 29212, 20 h. An outline of the steps: as §1
The test system of assay [6] is Enterococcus faecium. Briefly: Antibacterial activity against Enterococcus faecium ATCC 19434 after 20 hrs by broth microdilution method. The conditions noted are these: ATCC 19434, 20 h. An outline of the steps:
as §1

Regarding `CCCCOc1ccc(-c2ccc(CC[C@@H](NC(=O)[C@@H](NC(=O)N[C@H](C(=O)O)C(C)C)[C@@H]3CCNC(=N)N3)C(=O)NCCCN[C@H](C(=O)O)[C@H](O[C@@H]3O[C@H](CN)[C@@H](O)[C@H]3O)[C@H]3O[C@@H](n4ccc(=O)[nH]c4=O)[C@H](O)[C@@H]3O)cc2)cc1`, the MIC (as a rule, the least concentration at which growth counts as inhibited) with Enterococcus faecalis [1] worked out at 64 µg/mL (≈ 57.5 µM); in the assay on Enterococcus faecium [2], 8 µg/mL (≈ 7.19 µM); against Staphylococcus aureus [3], 64 µg/mL (≈ 57.5 µM); with Staphylococcus aureus [4], 64 µg/mL (≈ 57.5 µM); against Enterococcus faecalis [5], 32 µg/mL (≈ 28.8 µM); against Enterococcus faecium [6], 4 µg/mL (≈ 3.6 µM).

Take `CCCCCCOc1ccc(-c2ccc([C@@H](NC(=O)[C@@H](NC(=O)N[C@H](C(=O)O)C(C)C)[C@@H]3CCNC(=N)N3)C(=O)NCCCN[C@H](C(=O)O)[C@H](O[C@@H]3O[C@H](CN)[C@@H](O)[C@H]3O)[C@H]3O[C@@H](n4ccc(=O)[nH]c4=O)[C@H](O)[C@@H]3O)cc2)cc1`: the MIC in the assay with Enterococcus faecalis [1] is 16 µg/mL (≈ 14.4 µM); with Enterococcus faecium [2], 8 µg/mL (≈ 7.19 µM); in the assay with Staphylococcus aureus [3] it was 16 µg/mL (≈ 14.4 µM); in the assay on Staphylococcus aureus [4] it was 16 µg/mL (≈ 14.4 µM); in the assay on Enterococcus faecalis [5], 16 µg/mL (≈ 14.4 µM); against Enterococcus faecium [6], 4 µg/mL (≈ 3.6 µM).

Take `CCCCCCCCCCCCCCC[C@H](NC(=O)[C@@H](NC(=O)N[C@H](C(=O)O)C(C)C)[C@H]1CCNC(=N)N1)C(=O)NCCCN[C@H](C(=O)O)[C@H](O[C@@H]1O[C@H](CN)[C@@H](O)[C@H]1O)[C@H]1O[C@@H](n2ccc(=O)[nH]c2=O)[C@H](O)[C@@H]1O`: the MIC worked out at 4 µg/mL (≈ 3.74 µM) in the assay with Enterococcus faecalis [1]; 2 µg/mL (≈ 1.87 µM) with Enterococcus faecium [2]; 2 µg/mL (≈ 1.87 µM) against Staphylococcus aureus [3]; 2 µg/mL (≈ 1.87 µM) with Staphylococcus aureus [4]; 2 µg/mL (≈ 1.87 µM) in the assay on Enterococcus faecalis [5].

`CCCCCCCCCCCCCCC[C@H](NC(=O)[C@@H](N)[C@@H]1CCNC(=N)N1)C(=O)NCCCN[C@H](C(=O)O)[C@H](O[C@@H]1O[C@H](CN)[C@@H](O)[C@H]1O)[C@H]1O[C@@H](n2ccc(=O)[nH]c2=O)[C@H](O)[C@@H]1O`: the MIC in the assay with Enterococcus faecalis [1] is 4 µg/mL (≈ 4.31 µM); against Enterococcus faecium [2] it was 8 µg/mL (≈ 8.63 µM); against Staphylococcus aureus [3], 8 µg/mL (≈ 8.63 µM); with Staphylococcus aureus [4], 8 µg/mL (≈ 8.63 µM); against Enterococcus faecalis [5] it was 4 µg/mL (≈ 4.31 µM).

As for `CCCCCCCCCCCCCCC[C@H](NC(=O)[C@@H](N)CCCSC)C(=O)NCCCN[C@H](C(=O)O)[C@H](O[C@@H]1O[C@H](CN)[C@@H](O)[C@H]1O)[C@H]1O[C@@H](n2ccc(=O)[nH]c2=O)[C@H](O)[C@@H]1O`, the MIC in the assay with Enterococcus faecalis [1] was 4 µg/mL (≈ 4.36 µM); against Enterococcus faecium [2], 8 µg/mL (≈ 8.71 µM); against Staphylococcus aureus [3], 8 µg/mL (≈ 8.71 µM); in the assay with Staphylococcus aureus [4], 8 µg/mL (≈ 8.71 µM); against Enterococcus faecalis [5], 4 µg/mL (≈ 4.36 µM).

For `CCCCCCCCCCCCCCC[C@H](NC(=O)[C@@H](NC(=O)OCc1ccccc1)[C@@H]1CCNC(=N)N1)C(=O)NCCCN[C@H](C(=O)O)[C@H](O[C@@H]1O[C@H](CN)[C@@H](O)[C@H]1O)[C@H]1O[C@@H](n2ccc(=O)[nH]c2=O)[C@H](O)[C@@H]1O`, the MIC came to 4 µg/mL (≈ 3.77 µM) against Enterococcus faecalis [1]; 8 µg/mL (≈ 7.54 µM) against Enterococcus faecium [2]; 8 µg/mL (≈ 7.54 µM) in the assay on Staphylococcus aureus [3]; 8 µg/mL (≈ 7.54 µM) with Staphylococcus aureus [4]; 4 µg/mL (≈ 3.77 µM) with Enterococcus faecalis [5].

Turning to `CCCCCCCCCCCCCCC[C@@H](NC(=O)[C@@H](NC(=O)OCc1ccccc1)[C@@H]1CCNC(=N)N1)C(=O)NCCCN[C@H](C(=O)O)[C@H](O[C@@H]1O[C@H](CN)[C@@H](O)[C@H]1O)[C@H]1O[C@@H](n2ccc(=O)[nH]c2=O)[C@H](O)[C@@H]1O`, the MIC in the assay on Enterococcus faecalis [1] was 4 µg/mL (≈ 3.77 µM); in the assay with Enterococcus faecium [2], 4 µg/mL (≈ 3.77 µM); in the assay on Staphylococcus aureus [3], 8 µg/mL (≈ 7.54 µM); against Staphylococcus aureus [4] it was 8 µg/mL (≈ 7.54 µM); in the assay on Enterococcus faecalis [5], 4 µg/mL (≈ 3.77 µM).

Regarding `CCCCCCCCCCCCCCC[C@H](NC(=O)[C@H](CCCN)NC(=O)N[C@H](C(=O)O)C(C)C)C(=O)NCCCN[C@H](C(=O)O)[C@H](O[C@@H]1O[C@H](CN)[C@@H](O)[C@H]1O)[C@H]1O[C@@H](n2ccc(=O)[nH]c2=O)[C@H](O)[C@@H]1O`, the MIC was 8 µg/mL (≈ 7.77 µM) against Enterococcus faecalis [1]; 4 µg/mL (≈ 3.88 µM) against Enterococcus faecium [2]; 2 µg/mL (≈ 1.94 µM) in the assay on Staphylococcus aureus [3]; 4 µg/mL (≈ 3.88 µM) in the assay with Staphylococcus aureus [4]; 8 µg/mL (≈ 7.77 µM) against Enterococcus faecalis [5].

On to `CCCCCCCCCCCCCCC[C@H](NC(=O)[C@@H](N)CCCN)C(=O)NCCCN[C@H](C(=O)O)[C@H](O[C@@H]1O[C@H](CN)[C@@H](O)[C@H]1O)[C@H]1O[C@@H](n2ccc(=O)[nH]c2=O)[C@H](O)[C@@H]1O`, for which the MIC in the assay on Enterococcus faecalis [1] came to 4 µg/mL (≈ 4.51 µM); in the assay with Enterococcus faecium [2], 8 µg/mL (≈ 9.02 µM); against Staphylococcus aureus [3] it was 4 µg/mL (≈ 4.51 µM); against Staphylococcus aureus [4], 4 µg/mL (≈ 4.51 µM); against Enterococcus faecalis [5], 4 µg/mL (≈ 4.51 µM).

As to `CC(C)[C@H](NC(=O)N[C@H](C(=O)N[C@H](CCCCCCCc1ccc(-c2ccccc2)cc1)C(=O)NCCCN[C@H](C(=O)O)[C@H](O[C@@H]1O[C@H](CN)[C@@H](O)[C@H]1O)[C@H]1O[C@@H](n2ccc(=O)[nH]c2=O)[C@H](O)[C@@H]1O)[C@@H]1CCNC(=N)N1)C(=O)O`, the MIC amounted to 16 µg/mL (≈ 14.4 µM) in the assay on Enterococcus faecalis [1]; 4 µg/mL (≈ 3.6 µM) with Enterococcus faecium [2]; 16 µg/mL (≈ 14.4 µM) against Staphylococcus aureus [3]; 8 µg/mL (≈ 7.21 µM) against Staphylococcus aureus [4]; 8 µg/mL (≈ 7.21 µM) with Enterococcus faecalis [5]; 4 µg/mL (≈ 3.6 µM) with Enterococcus faecium [6].

In the case of `CCCCCCCCCCCCCCC[C@H](NC(=O)[C@H](CCCNC(=N)N)NC(=O)N[C@H](C(=O)O)C(C)C)C(=O)NCCCN[C@H](C(=O)O)[C@H](O[C@@H]1O[C@H](CN)[C@@H](O)[C@H]1O)[C@H]1O[C@@H](n2ccc(=O)[nH]c2=O)[C@H](O)[C@@H]1O`, the MIC in the assay on Enterococcus faecalis [1] was determined as 2 µg/mL (≈ 1.87 µM); against Enterococcus faecium [2], 1 µg/mL (≈ 0.933 µM); against Staphylococcus aureus [3] it was 2 µg/mL (≈ 1.87 µM); with Staphylococcus aureus [4], 2 µg/mL (≈ 1.87 µM); against Enterococcus faecalis [5], 2 µg/mL (≈ 1.87 µM).

Turning to `CCCCCCCCCCCCCCC[C@@H](NC(=O)[C@H](CCCN)NC(=O)N[C@H](C(=O)O)C(C)C)C(=O)NCCCN[C@H](C(=O)O)[C@H](O[C@@H]1O[C@H](CN)[C@@H](O)[C@H]1O)[C@H]1O[C@@H](n2ccc(=O)[nH]c2=O)[C@H](O)[C@@H]1O`, the MIC in the assay with Enterococcus faecalis [1] was 8 µg/mL (≈ 7.77 µM); against Enterococcus faecium [2], 8 µg/mL (≈ 7.77 µM); against Staphylococcus aureus [3] it was 8 µg/mL (≈ 7.77 µM); against Staphylococcus aureus [4] it was 4 µg/mL (≈ 3.88 µM); against Enterococcus faecalis [5], 8 µg/mL (≈ 7.77 µM).

On to `CCCCCCCCCCCCCCC[C@@H](NC(=O)[C@@H](N)[C@@H]1CCNC(=N)N1)C(=O)NCCCN[C@H](C(=O)O)[C@H](O[C@@H]1O[C@H](CN)[C@@H](O)[C@H]1O)[C@H]1O[C@@H](n2ccc(=O)[nH]c2=O)[C@H](O)[C@@H]1O`, for which the MIC in the assay with Enterococcus faecalis [1] turned out to be 8 µg/mL (≈ 8.63 µM); with Enterococcus faecium [2], 8 µg/mL (≈ 8.63 µM); with Staphylococcus aureus [3] it was 8 µg/mL (≈ 8.63 µM); with Staphylococcus aureus [4] it was 8 µg/mL (≈ 8.63 µM); in the assay on Enterococcus faecalis [5], 4 µg/mL (≈ 4.31 µM).

`CCCCCCCCCCCCCCC[C@@H](NC(=O)[C@@H](NC(=O)N[C@H](C(=O)O)C(C)C)[C@H]1CCNC(=N)N1)C(=O)NCCCN[C@H](C(=O)O)[C@H](O[C@@H]1O[C@H](CN)[C@@H](O)[C@H]1O)[C@H]1O[C@@H](n2ccc(=O)[nH]c2=O)[C@H](O)[C@@H]1O`: the MIC in the assay on Enterococcus faecalis [1] stood at 4 µg/mL (≈ 3.74 µM); against Enterococcus faecium [2] it was 4 µg/mL (≈ 3.74 µM); with Staphylococcus aureus [3] it was 2 µg/mL (≈ 1.87 µM); in the assay with Staphylococcus aureus [4], 4 µg/mL (≈ 3.74 µM); with Enterococcus faecalis [5] it was 2 µg/mL (≈ 1.87 µM).

As for `CN[C@H](CC(C)C)C(=O)N[C@H]1C(=O)N[C@@H](CC(N)=O)C(=O)N[C@H]2C(=O)N[C@H]3C(=O)N[C@H](C(=O)N[C@H](C(=O)O)c4cc(O)cc(O)c4-c4cc3ccc4O)[C@H](O)c3ccc(c(Cl)c3)Oc3cc2cc(c3O[C@@H]2O[C@H](CO)[C@@H](O)[C@H](O)[C@H]2O[C@H]2C[C@](C)(N)[C@H](O)[C@H](C)O2)Oc2ccc(cc2Cl)[C@H]1O` [VANCOMYCIN], the MIC is over 64 µg/mL against Enterococcus faecalis [1], over 64 µg/mL in the assay with Enterococcus faecium [2] and 1 µg/mL (≈ 0.69 µM) in the assay with Enterococcus faecalis [5].

`CCCCCCCCCCCCCCC[C@H](NC(=O)[C@@H](N)CCCNC(=N)N)C(=O)NCCCN[C@H](C(=O)O)[C@H](O[C@@H]1O[C@H](CN)[C@@H](O)[C@H]1O)[C@H]1O[C@@H](n2ccc(=O)[nH]c2=O)[C@H](O)[C@@H]1O`: the MIC against Enterococcus faecalis [1], against Enterococcus faecium [2], in the assay on Staphylococcus aureus [3], against Staphylococcus aureus [4] and against Enterococcus faecalis [5] was 4 µg/mL (≈ 4.31 µM) throughout.

Consider `CCCCCCCCCCCCCCC[C@@H](NC(=O)[C@H](CCCNC(=N)N)NC(=O)N[C@H](C(=O)O)C(C)C)C(=O)NCCCN[C@H](C(=O)O)[C@H](O[C@@H]1O[C@H](CN)[C@@H](O)[C@H]1O)[C@H]1O[C@@H](n2ccc(=O)[nH]c2=O)[C@H](O)[C@@H]1O`, for which the MIC was 4 µg/mL (≈ 3.73 µM) with Enterococcus faecalis [1]; 2 µg/mL (≈ 1.87 µM) with Enterococcus faecium [2]; 4 µg/mL (≈ 3.73 µM) in the assay on Staphylococcus aureus [3]; 4 µg/mL (≈ 3.73 µM) in the assay with Staphylococcus aureus [4]; 4 µg/mL (≈ 3.73 µM) against Enterococcus faecalis [5].
